{"source": "paper PMC8453865", "about": "(Clinical Pharmacology in Drug Development, 2021)", "key": {"[1]": {"settings": "cited from earlier work"}, "OATP1B3": {"test_system": "OATP1B3", "settings": "in vitro; cited from earlier work"}, "OATP1B1": {"test_system": "OATP1B1", "settings": "in vitro; cited from earlier work"}, "BCRP": {"test_system": "BCRP", "settings": "in vitro; cited from earlier work"}, "CYP2B6": {"test_system": "CYP2B6", "settings": "in vitro, via activation of the pregnane X receptor and constitutive androstane receptor; cited from earlier work"}, "CYP3A4 [2]": {"test_system": "CYP3A4", "settings": "in vitro, via activation of the pregnane X receptor and constitutive androstane receptor; cited from earlier work"}, "OATP1B1/1B3": {"test_system": "OATP1B1/1B3", "assay": "Effect of dabrafenib", "assay_type": "in vivo, human"}, "[3]": {"settings": "cited from earlier work", "remark": "listed apart in the source"}, "[4]": {"settings": "in vivo; cited from earlier work"}, "CYP3A4/CYP1A2": {"test_system": "CYP3A4/CYP1A2", "settings": "14 patients, repeat-dose dabrafenib (HPMC capsules); cited from earlier work"}, "[5]": {"settings": "human, plasma"}, "[6]": {"assay": "Safety and tolerability in patients", "assay_type": "in vivo, human", "settings": "16 patients, midazolam 3 mg", "procedure,_shortened": "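Open-label, fixed-sequence study in patients with BRAF V600 mutation–positive tumours. CYP3A and OATP1B1/1B3 probe substrates (3 mg and 10 mg) were given together on day 1, then with the test compound (150 mg twice daily, days 8–23) on days 8 and 22, after an overnight fast of at least 8 h. Monitoring covered physical examination, vital signs, 12-lead ECG, haematology and clinical chemistry, and AEs graded by NCI CTCAE v4.03.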"}, "CYP3A4 [7]": {"test_system": "CYP3A4", "assay": "Effect of dabrafenib"}, "CYP2C9": {"test_system": "CYP2C9", "settings": "14 patients, repeat-dose dabrafenib (HPMC capsules); cited from earlier work"}, "[8]": {"settings": "repeat dabrafenib dosing 150 mg twice daily (steady state) vs rosuvastatin alone"}, "[9]": {"settings": "clinical study, coadministration with gemfibrozil"}, "[10]": {"settings": "initial administration of dabrafenib vs midazolam alone"}}, "note": "Where “and” joins values, the source holds several entries; their conditions need not be identical. Identical values can stand only once.", "data": [{"smiles": "CC(C)(CO)c1nc(-c2cccc(NS(=O)(=O)c3c(F)cccc3F)c2F)c(-c2ccnc(N)n2)s1", "note": "[hydroxy‐dabrafenib]", "values": [{"measurement": "terminal half‐life of metabolite", "setting": "[1]; dabrafenib metabolites", "value": 582, "unit": "min"}, {"measurement": "inhibition of OATP1B3", "setting": "OATP1B3", "value": "inhibitors"}, {"measurement": "inhibition of OATP1B1", "setting": "OATP1B1", "value": "inhibitors"}]}, {"smiles": "CC(C)c1nc(-c2cccc(NS(=O)(=O)c3c(F)cccc3F)c2F)c(-c2ccnc(N)n2)s1", "note": "[desmethyl‐dabrafenib]", "values": [{"measurement": "inhibition of BCRP", "setting": "BCRP", "value": "inhibitors"}, {"measurement": "inhibition of OATP1B3", "setting": "OATP1B3", "value": "inhibitors"}, {"measurement": "inhibition of OATP1B1", "setting": "OATP1B1", "value": "inhibitors"}]}, {"smiles": "CC(C)(C)c1nc(-c2cccc(NS(=O)(=O)c3c(F)cccc3F)c2F)c(-c2ccnc(N)n2)s1", "note": "[dabrafenib]", "values": [{"measurement": "AUC HPMC/gelatin", "setting": "[1]; dabrafenib HPMC capsules vs gelatin capsules", "value": 1.8, "unit": "fold"}, {"measurement": "median terminal‐phase half‐life (t1/2)", "setting": "[1]; single oral dose of dabrafenib", "value": "≈ 8 hours"}, {"measurement": "time of peak plasma concentrations after dosing", "setting": "[1]; single oral dose of dabrafenib", "value": "approximately 2 hours"}, {"measurement": "oral bioavailability", "setting": "[1]; single oral dose relative to an intravenous microdose", "value": 94.5, "unit": "%"}, {"measurement": "inhibition of BCRP", "setting": "BCRP", "value": "inhibitors"}, {"measurement": "inhibition of OATP1B3", "setting": "OATP1B3", "value": "inhibitors"}, {"measurement": "inhibition of OATP1B1", "setting": "OATP1B1", "value": "inhibitors"}, {"measurement": "induction of CYP2B6", "setting": "CYP2B6", "value": "induces"}, {"measurement": "induction of CYP3A4", "setting": "CYP3A4 [2]", "value": "induces"}]}, {"smiles": "CC(C)(C(=O)O)c1nc(-c2cccc(NS(=O)(=O)c3c(F)cccc3F)c2F)c(-c2ccnc(N)n2)s1", "note": "[carboxy‐dabrafenib]", "values": [{"measurement": "inhibition of OATP1B3", "setting": "OATP1B3", "value": "inhibitors"}, {"measurement": "inhibition of OATP1B1", "setting": "OATP1B1", "value": "inhibitors"}]}, {"smiles": "CC(C)c1nc(N(C)S(C)(=O)=O)nc(-c2ccc(F)cc2)c1/C=C/[C@@H](O)C[C@@H](O)CC(=O)O", "note": "[rosuvastatin]", "values": [{"measurement": "increase in rosuvastatin Cmax", "setting": "OATP1B1/1B3; dabrafenib at initiation of dosing vs rosuvastatin alone", "value": 1.9, "unit": "fold"}, {"measurement": "increase in rosuvastatin AUC0‐∞", "setting": "OATP1B1/1B3; [8]", "value": 7, "unit": "%"}, {"measurement": "increase in rosuvastatin Cmax", "setting": "OATP1B1/1B3; [8]", "value": "2.56 fold and 2.6 fold"}, {"measurement": "rosuvastatin AUC change with gemfibrozil", "setting": "[3]; [9]", "value": 1.9, "unit": "fold"}, {"measurement": "rosuvastatin Cmax change with gemfibrozil", "setting": "[3]; [9]", "value": 2.21, "unit": "fold"}, {"measurement": "alteration in the PK parameters of rosuvastatin", "setting": "[3]; healthy volunteer study, after 6 days of rifampin (inducer) dosing", "value": "no significant alteration"}, {"measurement": "rosuvastatin AUC increase with tipranavir/ritonavir", "setting": "[3]; tipranavir/ritonavir 500 mg/200 mg twice daily for 11 days", "value": 26, "unit": "%"}, {"measurement": "excreted unchanged in the feces", "setting": "[4]", "value": 90, "unit": "%"}]}, {"smiles": "CC(=O)C[C@H](c1ccccc1)c1c(O)c2ccccc2oc1=O", "note": "[R‐warfarin]", "values": [{"measurement": "decrease in single‐dose AUC", "setting": "CYP3A4/CYP1A2", "value": 33, "unit": "%"}]}, {"smiles": "Cc1ncc2n1-c1ccc(Cl)cc1C(c1ccccc1F)=NC2", "note": "[midazolam]", "values": [{"measurement": "Tmax", "setting": "[5]", "value": 15, "unit": "min"}, {"measurement": "grade 4 presyncope attributed to midazolam dosing", "setting": "[6]", "value": 1, "unit": "patient"}, {"measurement": "change in midazolam AUC0‐∞", "setting": "CYP3A4 [7]; [10]", "value": "no change"}, {"measurement": "decrease in midazolam Cmax", "setting": "CYP3A4 [7]; [10]", "value": 1, "unit": "%"}, {"measurement": "effect of dabrafenib on midazolam tmax", "setting": "CYP3A4 [7]; initial and repeat dabrafenib dosing vs midazolam alone", "value": "No effect"}, {"measurement": "decrease in midazolam Cmax", "setting": "CYP3A4 [7]; repeat dabrafenib dosing 150 mg twice daily (steady state) vs midazolam alone", "value": 47, "unit": "%"}]}, {"smiles": "CC(=O)C[C@@H](c1ccccc1)c1c(O)c2ccccc2oc1=O", "note": "[S‐warfarin]", "values": [{"measurement": "decrease in single‐dose AUC", "setting": "CYP2C9", "value": 37, "unit": "%"}]}]}
